# Source: PubChem BioAssay
# In the library only some 2.3% were active in any assay of this set; here they are far more common.
# TRPC4 act – activators of mouse TRPC4 channel, primary screen, Fluo4 calcium, HEK293 TRPC4beta/mu-opioid cells. 310,000 tested, 0.49% active. B-score at 10 µM. Fluo4 calcium fluorescence; active compounds read high;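 active means B-score above 5 SD of library B-scores, and initial fluorescence ratio not above library mean plus 5 SD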;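 further: positive B-score marks a calcium rise read as TRPC4 activation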
#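 Assay system: HEK293 cells stably co-expressing mouse TRPC4beta and mu-opioid receptor / Timing: Fluo4 dye loading 45 min at room temperature, 110 s recording / Signal: Fluo4 calcium-sensitive dye fluorescence, kinetic, 1 Hz baseline / Read-out: integrated baseline-normalised fluorescence ratio, converted to per-well B score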
# TRPC6 activator – mouse TRPC6 channel activators, primary screen, cell-based, HEK293, membrane potential dye; Short transient receptor potential channel 6 (Mus musculus), Q61143; HEK293-TRPC6 membrane potential dye fluorescence; active compounds read high; B-score at 10 µM; 310,000 tested, 0.13% active; AID 2550, 2010;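 active means B-score of the integrated fluorescence ratio above library mean plus 3 SD, and starting fluorescence ratio within library mean plus 5 SD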;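 further: higher score means more depolarization so channel activation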
# TRPC6 inh – mouse TRPC6 channel inhibitors, primary screen, cell-based, HEK293, membrane potential dye; B-score at 10 µM; AID 2553, 2010; 310,000 tested, 1.1% active; ACh-evoked depolarization; active compounds read low;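 active means B-score under library mean minus 3 SD, initial fluorescence not abnormally high, positive integrated signal ratio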;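 further: B-score derived from integrated fluorescence ratio over the kinetic read; more negative B-score means stronger inhibition of depolarization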
# TRPC4 block – inhibitors of mouse TRPC4 channel, primary screen, Fluo4 calcium, HEK293 TRPC4beta/mu-opioid cells; AID 2247, 2010; Short transient receptor potential channel 4 (Mus musculus), Q9QUQ5; 300,000 tested, 0.39% active; DAMGO-evoked Fluo4 calcium flux; active compounds read low; B-score at 10 µM;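 active means B-score over 3 SD under the library average, no early fluorescence shift, positive overall ratio signal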
#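 Assay system: HEK293 cells with stable TRPC4beta plus mu-opioid receptor expression; Probe or stimulus: DAMGO in two steps, submaximal then maximal; Dosing: single-point compound dosing; Measured by: Fluo4 calcium-dye fluorescence, kinetic read; Read-out basis: B score from integrated Fluo4 fluorescence ratio.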
# TRPC4 PAM – positive allosteric modulators of TRPC4, primary screen, cell-based, mouse TRPC4beta, HEK293 mu-opioid, Fluo-4 calcium; 310,000 tested, 0.42% active; B-score at 10 µM; DAMGO EC20, Fluo-4 Ca2+ flux; active compounds read high; Short transient receptor potential channel 4 (Mus musculus), Q9QUQ5;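 active means B-score of calcium response area above 5 SD of library B-scores, with initial fluorescence ratio within 5 SD of library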;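 further: B-score of integrated fluorescence ratio over time as area under calcium response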
# HEK293 MPD ctr – parental HEK293 membrane potential modulation, confirmation, counter-screen for TRPC6 modulator project, cell-based. shares compounds with TRPC6 inh. membrane potential signal change, % at 10 µM. membrane potential dye fluorescence. 2,400 tested, 51% active. AID 488924, 2010;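 active means membrane potential signal moves up or down beyond 5 SD from buffer-only wells, on both duplicate plates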
# HEK293 MPD ctr 2 – second check of TRPC6 modulator effects in parental HEK293 cells; shares compounds with TRPC6 inh; membrane potential dye fluorescence; after compound, maximal acetylcholine stimulation; inhibition, % at 10 µM; 2,400 tested, 14% active;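 active means membrane potential signal drops by more than 5 SD from the mean control signal, in both duplicate plates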;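 further: plate controls were acetylcholine ECmax control wells for no effect and buffer only wells for full effect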
# TRPC4 ctr mod – TRPC4 modulation by TRPC6 hit compounds, confirmation, selectivity assay for TRPC6 modulator project, cell-based, HEK293 TRPC4/mu-opioid, membrane potential dye, mouse; shares compounds with TRPC6 inh; membrane potential fluorescence; percent change from control (negative = decrease, positive = increase), % at 10 µM; 2,400 tested, 69% active;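 active means membrane potential signal moved up or down beyond 5 SD of buffer control wells, in both duplicate plates, actives on both sides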;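 further: plate controls were assay buffer wells for no effect and DAMGO maximal-effect wells for full effect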
# TRPC4 ctr inh 2 – mouse TRPC4 off-target activity of TRPC6 modulators, second screen; 2,400 tested, 55% active; AID 488928; HEK293 TRPC4/mu-opioid, membrane potential dye fluorescence; stimulated with maximal-effect DAMGO; inhibition, % at 10 µM; shares compounds with TRPC6 inh;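 active means drop in membrane potential signal beyond 5 SD of the control wells in both duplicate plates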;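 further: TRPC4 counter screen for TRPC6 hits run under conditions tuned for TRPC6 not TRPC4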
# TRPC6 inh conf – mouse TRPC6 channel inhibitors, confirmation, HEK293 cells, membrane potential dye, duplicate | 3,300 tested, 43% active | shares compounds with TRPC6 inh | AID 488960, 2010 | ACh-evoked depolarization | inhibition, % at 10 µM;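 active means fluorescence ratio falls more than 5 SD below the full-stimulation control mean, in both duplicate runs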;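 further: integrated fluorescence ratio of peak minus minimum over baseline after agonist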
# TRPC6 act confirm – mouse TRPC6 channel activators, confirmation, HEK293 cells, membrane potential dye, duplicate; shares compounds with TRPC6 inh; HEK293-TRPC6 membrane potential dye fluorescence, FDSS; activation, % at 10 µM; 2,800 tested, 11% active; AID 488961, 2010;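 active means ratio signal rise beyond 5 SD above unstimulated control wells' mean, seen in both duplicate runs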;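 further: plate controls were buffer EC0 wells for no effect and acetylcholine ECmax response for full effect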
# Active calls of the source: *; i = inactive; nt = not tested or not shown; + = active, no number.
SMILES,TRPC4 act,TRPC6 activator,TRPC6 inh,TRPC4 block,TRPC4 PAM,HEK293 MPD ctr,HEK293 MPD ctr 2,TRPC4 ctr mod,TRPC4 ctr inh 2,TRPC6 inh conf,TRPC6 act confirm
Cc1cccc(C(=O)N=c2c(C#N)cc3c(=O)n4cccc(C)c4nc3n2Cc2ccco2)c1,i,i,-5.1*,i,i,124%*,i,-54%*,36%*,i,i
O=C(COc1ccc2c3c(c(=O)oc2c1)CCC3)NCc1ccccn1,i,i,-6.1*,i,i,i,i,i,i,i,i
O=C(Nc1ccncc1)Nc1ccncc1,i,i,-7.5*,i,i,-310%*,70%*,-50%*,38%*,i,i
CCc1ccc(NC(=O)C2=CC(c3ccc(OC)c(OC)c3)=NS(=O)(=O)N2C)cc1,i,i,-5.7*,i,i,i,i,-18%*,66%*,i,i
CC1Cc2ccccc2N1Cc1ccc([N+](=O)[O-])cc1 (stereo not given),i,i,i,i,i,nt,nt,nt,nt,nt,nt
CC(=O)c1ccc(NC(=O)Nc2ccncc2)cc1,43*,i,-5.2*,-6*,i,-142%*,74%*,-12%*,52%*,48%*,i
O=C(c1ccccc1)N1CCN(Cc2ccccc2C(F)(F)F)CC1,i,12*,i,i,i,i,i,18%*,i,nt,134%*
O=C(CSc1n[nH]c(-c2ccccc2Cl)n1)NC1CCCCC1,i,i,i,i,i,nt,nt,nt,nt,nt,nt
CCCOc1ccc(C(=O)OCCN2CCCCC2)c(O)c1,i,i,i,i,i,nt,nt,nt,nt,nt,nt
COc1cc(/C=C2/C(=O)NN(c3ccc(Cl)c(Cl)c3)C2=O)cc([N+](=O)[O-])c1O,i,i,i,i,i,nt,nt,nt,nt,nt,nt
COc1ccc(N2CC(C(=O)NNC(=O)c3ccc(Br)cc3)CC2=O)c(OC)c1 (stereo not given),i,i,i,i,i,nt,nt,nt,nt,nt,nt
CCOc1ccc2[nH]c3c(N4CCc5ccccc5C4)ncnc3c2c1,i,i,-6.5*,i,i,i,i,i,52%*,i,i
